PglD DTNB – inhibitors of Campylobacter jejuni PglD acetyltransferase; AID 602405; inhibition, % at 12.5 µM; purified PglD enzyme, DTNB colorimetric CoA detection; 360,000 tested, 0.098% active; in the data active = inhibition above about 16%, passing the limit was not always enough; inconclusive = no clear call, values can overlap the other calls
PGC1a acetyl inh – PGC1a acetylation modulation, inhibitor mode; inhibition, % at 15.6 µM; AID 651687; 350,000 tested, 0.17% active; U2OS PGC1a acetylation, AlphaScreen anti-acetyl-lysine; with virally co-expressed GCN5 acetyltransferase;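 active = every replicate shows inhibition of at least 40%; inconclusive = mean inhibition at least 40% but some replicate below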;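 note: 0% = neutral control wells and 100% = positive control wells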
Vif imaging – HIV Vif inhibition. HEK293T cells, Vif self-association by quenched fluorescence, imaging, 24 h. inhibition, % at 7.49 µM. 340,000 tested, 0.35% active. AID 602346; in the data active = inhibition above about 50%, passing the limit was not always enough; inconclusive = no clear call, values can overlap the other calls; inactive = below about 31%
Cneo AK release – Cryptococcus neoformans lysis via adenylate kinase release | AID 651654 | C. neoformans lysis, adenylate kinase release luminescence, 4 h; normalised: neutral wells 0, clomiphene wells 100 | 360,000 tested, 0.2% active | lysis activity, % at 15 µM;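 active = mean lysis activity across replicates of at least 80%, whatever share of replicates individually reach that level; inactive = mean lysis activity below 80%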
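Signal: Adenylate kinase release luminescence | Assay system: Log-phase Cryptococcus neoformans yeast cells | Input: Cells at 5 × 10^6 per mL | Buffer or medium: Fresh YPD growth medium | Compound: Single dose | Schedule: Static 4 h at 37 °C with compound, 1 h detection | Controls: Clomiphene | Read-out: Luminescence rise reflecting yeast cell lysis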
FGF22 binding – FGF22 (human) thermal shift binding; activity (Tm shift, normalised), % at 9.99 µM; 340,000 tested, 1.5% active; recombinant FGF22 thermal shift, SYPRO orange fluorescence; percent of sucrose octasulfate shift, DMSO zero;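 active = mean Tm shift, scaled 0 neutral to 100 positive control, at about 1.3% or above, every replicate too, limit read from the data; inconclusive = no clear call, values can overlap the other calls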
Target sequence (Q9HCT0 whole entry, looked up): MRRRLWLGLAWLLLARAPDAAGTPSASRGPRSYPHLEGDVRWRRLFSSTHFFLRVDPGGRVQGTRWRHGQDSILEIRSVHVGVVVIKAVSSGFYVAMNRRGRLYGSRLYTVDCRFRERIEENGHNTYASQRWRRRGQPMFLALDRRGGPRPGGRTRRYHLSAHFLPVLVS
Ecoli rRNA inh – inhibits bacterial ribosomal RNA function over humanized ribosomes. E. coli WT GFP vs humanized-ribosome RFP mutants, fluorescence, 24 h; active compounds read low; DMSO median 0, no signal -100. GFP signal change (wild-type ribosome), % (no concentration beside the values). 350,000 tested, 1.6% active. AID 720706;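 active = significant combined selectivity score with lowered wild-type GFP, culture density cut under 30%, mutant RFP and density less affected; inactive = any of these conditions unmet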
* hit, by the source's call; ? = inconclusive; . = no result given; + = active, no number; ! = not active in a repeat. Only some compounds are listed: those with a hit (about 2.9% of all), similar ones and a draw of the others.

SMILES | PglD DTNB | PGC1a acetyl inh | Vif imaging | Cneo AK release | FGF22 binding | Ecoli rRNA inh
COc1ccc(CCNC(=O)CO/N=C/c2cc3c(cc2Br)OCO3)cc1OC | -6 | -7 | -9 | -2 | 42 | -36*
COc1cc(F)ccc1S(=O)(=O)N1CCN(C23CC4CC(CC(C4)C2)C3)CC1 | -1 | -12 | 33 | 1 | . | .
O=C(CCCCC(=O)OC1CCCCC1)OC1CCCCC1 | -1 | -9 | 9 | 4 | 43* | 1
COc1ccc(-c2cnc3c(c2)C(=O)N([C@H](C)CO)C[C@H](C)[C@H](CN(C)S(=O)(=O)c2ccc(C#N)cc2)O3)cc1 | -1 | 4 | . | -11 | 0 | 0
CC1CCCC/C1=N\NC(=S)Nc1ccccc1 (stereo not given) | -2 | -1 | 66* | -2 | 0 | 10
COc1ccc(-c2nc3c(C)cc(Br)cn3c2Cc2ccccc2)cc1OC | -4 | -14 | . | 1 | 0 | -5
CC(C)NC(=O)N(C)C[C@H]1Oc2ccc(NC(=O)C3CCCCC3)cc2CC(=O)N([C@H](C)CO)C[C@@H]1C | 0 | . | . | 4 | 0 | 1
C[C@@H]1CN([C@H](C)CO)C(=O)c2cc(NS(=O)(=O)c3ccc(F)cc3)ccc2O[C@H]1CN(C)S(C)(=O)=O | . | 0 | . | . | . | 4
O=C(CNC(=O)c1ccncc1)N/N=C/c1ccccn1 | . | 5 | 59* | . | 0 | -1
CCS(=O)(=O)N1CCCCN2[C@H](CO)[C@H](c3ccc(-c4ccc(C#N)cc4)cc3)[C@H]2C1 | -2 | 1 | . | 0 | 0 | -3
CCC(=O)Nc1ccc2c(c1)OC[C@@H](C)N(Cc1ccccn1)C[C@@H](C)[C@H](OC)CN(C)C2=O | 18* | 8 | . | 1 | 0 | 1
COc1ccccc1N1CCN(C(=O)c2ccc(CSc3ccccc3)cc2)CC1 | -5 | -13 | 21 | -3 | . | .
C#CCN(C[C@@H]1[C@@H](OC(=O)NCc2ccccc2F)[C@@H](OC(=O)NCc2ccccc2F)Cn2c(=O)ccc(=O)n21)S(=O)(=O)c1ccc(C)cc1 | 3 | 60* | 8 | -2 | 0 | 1
CCN(C(=O)CSc1nnc(-c2c[nH]c3ccccc23)o1)C1CCS(=O)(=O)C1 (stereo not given) | 6 | 17 | -16 | 0 | 43* | 4
CCOc1ccc(NC(=O)CN(C)CC(=O)Nc2ccc(Br)cc2F)cc1OCC | . | -12 | -4 | . | 0 | -28*
CN(C)C(=S)SCC(=O)Nc1ccc(Cl)cc1Cl | . | . | -1 | . | 1.4* | 16
CCC1=NN(C(=O)C(=O)Nc2ccc(OC)cc2)C(O)(C(F)(F)F)C1 (stereo not given) | 1 | -5 | 1 | 4 | 0 | -23*
CCCNC(=O)C[C@@H]1CC[C@@H]2[C@@H](COc3ccc(NC(=O)NCC)cc3C(=O)N2C)O1 | -2 | -1 | . | -2 | 1 | 6
O=C(Nc1cc(F)ccc1F)N[C@@H]1CC[C@@H](CCNC(=O)c2cnccn2)O[C@@H]1CO | -1 | 4 | . | . | . | 4
O=C(NNC(=S)NC(=O)c1ccco1)c1ccc(F)cc1 | . | 7 | -4 | . | 6.2* | .
C[C@H](CO)N1C[C@H](C)[C@@H](CN(C)C(=O)Nc2ccc(F)cc2)OCCCC[C@H](C)Oc2ccc(NC(=O)Nc3ccc(C(F)(F)F)cc3)cc2C1=O | 0 | -5 | . | 0 | 1.2* | 0
Cc1noc(NS(=O)(=O)c2ccc(NC(=O)CSc3nc4c(cc3C#N)CCCC4)cc2)c1C | 2 | 0 | 8 | -2 | . | -25*
Cc1noc(C)c1NC(=O)N(C)C[C@@H]1Oc2ncc(C#CCN(C)C)cc2C(=O)N([C@@H](C)CO)C[C@H]1C | -1 | 10 | . | 0 | 0 | 5
CC(C)N(C)Cc1cn(C)nc1-c1ccc(Oc2ccccc2)cc1 | 1 | -3 | -3 | 0 | 0 | -6
CCOC(=O)C(=Cc1ccc(OCc2ccc([N+](=O)[O-])cc2)c(OC)c1)C(=O)OCC | . | 57* | -2 | . | . | .
SMILES | PglD DTNB | PGC1a acetyl inh | Vif imaging | Cneo AK release | FGF22 binding | Ecoli rRNA inh
Oc1ccc2ccccc2c1CNc1ccccc1 | -6 | 11 | ? | 0 | 1 | -13*
O=C(C[C@H]1CC[C@@H]2[C@H](COC[C@@H](O)CN2C(=O)Nc2cc(Cl)cc(Cl)c2)O1)N1CCOCC1 | -2 | 6 | . | 2 | 0 | -34*
CCCCC#Cc1ccccc1COC[B-](F)(F)F | . | . | . | . | 1.4* | -10
C[C@H](CO)N1C[C@H](C)[C@H](CN(C)Cc2ccncc2)Oc2ccc(NC(=O)Nc3cccc4ccccc34)cc2CC1=O | -4 | -1 | . | -4 | . | -4
Cc1occc1C(=O)N/N=C/C=C/c1ccccc1 | . | . | 18 | . | 43* | -6
C[C@@H]1CN([C@H](C)CO)S(=O)(=O)c2ccc(-c3ccc(F)cc3)cc2O[C@@H]1CN(C)C(=O)C1CCCCC1 | -6 | 6 | . | 1 | 0 | -8
COc1ccc(S(=O)(=O)Nc2ccc3c(c2)C(=O)N([C@H](C)CO)C[C@H](C)[C@@H](CN(C)C(=O)CCC(F)(F)F)OCCCC[C@@H](C)O3)cc1 | -3 | 3 | . | 0 | 0 | 0
O=C(COC(=O)c1cccc(F)c1)NC(=O)NC1CCCC1 | 3 | -1 | -1 | 3 | 0 | -5
Cc1ccc(-c2cc(C(=O)NCc3ccccn3)c3ccccc3n2)cc1 | 0 | . | 59* | 2 | . | .
COc1ccccc1N(CC(=O)N(CC(C)C)CC(C)C)S(=O)(=O)c1cccs1 | 1 | -25 | 3 | -2 | 43* | -37
Cc1cc(S(=O)(=O)N(Cc2ccc(C(C)C)cc2)CC2CCCO2)ccc1-n1cnnn1 (stereo not given) | 4 | 1 | -25 | -1 | . | -21*
O=[N+]([O-])c1ccc(F)c(CN2CCN(c3ncc(Cc4ccccc4)cn3)CC2)c1 | . | . | . | . | 0 | 3
CCCC(=O)Nc1ccc2c(c1)OC[C@H](C)N(C(C)=O)C[C@H](C)[C@@H](OC)CN(C)C2=O | . | 12 | . | . | . | 3
C[C@@H]1CN([C@@H](C)CO)C(=O)c2cc(NC(=O)Cn3cnnn3)ccc2O[C@@H]1CN(C)C(=O)Nc1ccccc1 | 2 | 7 | . | -2 | 0 | 4
C[C@H]1CN([C@@H](C)CO)S(=O)(=O)c2ccc(Br)cc2O[C@@H]1CN(C)C(=O)CCN1CCCCC1 | 3 | 3 | 0 | 80*! | 0 | 1
CCCCn1c(N)c(N(CC)C(=O)c2cc(Br)ccc2Cl)c(=O)[nH]c1=O | . | . | 2 | . | 44* | 15
Cc1ccc(C)c(NC(=S)N2CCC(c3nc4ccccc4s3)CC2)c1 | -3 | -9 | 7 | 33 | 0 | -35*
O=C(NCCc1ccncc1)[C@@H]1[C@@H](CO)[C@@H]2Cn3c(ccc(-c4ccncc4)c3=O)[C@@H]2N1C(=O)C1CC1 | 3 | . | . | 2 | 0 | 4
c1csc(Cn2c(-c3cccs3)nc3ccccc32)c1 | 0 | 0 | -17 | . | . | -13
O=C(NCCN1CCCC1)c1ccccc1Cl | 0 | . | 4 | 2 | 43 | .
CO[C@@H]1CN(C)C(=O)c2ccc(NC(=O)C3CC3)cc2OC[C@@H](C)N(C(=O)c2ccncc2)C[C@H]1C | -2 | 5 | . | 2 | 0 | 3
NC(=O)C1CCN(C2=C(NS(=O)(=O)c3ccc(Cl)cc3)C(=O)c3ccccc3C2=O)CC1 | . | . | -1 | . | -1 | -21*
